Compound activity (PubChem)
This is a sample that favours compounds with a hit; in the whole collection about 2.3% have one here.
MEKK2mut PB1 HTS: signal of MEK5 binding to mutant human MEKK2 PB1 domain. bead flow cytometry, Alexa488-MEK5 binding to MEKK2 mutant. percent response, % at 10 µM. AID 1530. 290,000 tested, 0.35% active; in the data active = percent response above about 24%, passing the limit was not always enough
Arr AP2 block: inhibitors of human beta-arrestin and AP2 interaction; FITC-arrestin peptide / GST-AP2 beads, flow cytometry; AP2 beta2 appendage carries R879A mutation; inhibition, % at 10 µM; 340,000 tested, 0.31% active;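 active = inhibition above a set limit, near 3 SD of compounds lacking own fluorescence, cut at about 54% in these data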
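Material – AP2 appendage R879A on GSH beads · Buffer or medium – PBS with 0.05% Tween 20 and 0.1% BSA · Probe or stimulus – fluorescein-tagged arrestin peptide at 50 nM final · Incubation – compound with beads 12 min RT, then probe 1 h RT · Detection – high-throughput flow cytometry of beads, ex 488, em 535 nm · Evaluation – percent response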
MEKK3 PB1 HTS: MEKK3-MEK5 PB1 interaction, increase or decrease; Q99759; bead-based flow cytometry, Alexa488-MEK5 binding to MEKK3; actives lie on both sides; 0 = blocked by unlabeled MEK5, 100 = vehicle; binding response (% of control), % at 10 µM; 290,000 tested, 1.4% active;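 active = binding response more than 3 SD above or below the average of its plate-row segment, actives on both sides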;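 note: Alexa488 bead fluorescence after subtracting the streptavidin-only scavenger bead signal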
Target sequence (Q99759 whole entry, looked up): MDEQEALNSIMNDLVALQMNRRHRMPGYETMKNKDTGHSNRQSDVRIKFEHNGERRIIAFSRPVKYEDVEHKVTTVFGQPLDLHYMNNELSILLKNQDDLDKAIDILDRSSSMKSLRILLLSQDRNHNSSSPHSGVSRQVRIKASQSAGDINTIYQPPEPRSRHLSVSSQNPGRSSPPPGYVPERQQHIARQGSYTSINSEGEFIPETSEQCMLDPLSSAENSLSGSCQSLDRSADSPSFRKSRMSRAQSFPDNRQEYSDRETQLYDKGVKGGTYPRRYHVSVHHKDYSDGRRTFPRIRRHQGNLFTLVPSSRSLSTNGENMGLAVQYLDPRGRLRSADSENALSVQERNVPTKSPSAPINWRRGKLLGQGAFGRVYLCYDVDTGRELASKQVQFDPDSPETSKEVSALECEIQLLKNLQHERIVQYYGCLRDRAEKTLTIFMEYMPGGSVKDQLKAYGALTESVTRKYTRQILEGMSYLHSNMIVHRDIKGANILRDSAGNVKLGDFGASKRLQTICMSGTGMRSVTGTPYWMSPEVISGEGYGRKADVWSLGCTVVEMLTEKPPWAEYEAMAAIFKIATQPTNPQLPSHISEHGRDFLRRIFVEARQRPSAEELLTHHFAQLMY
MEKK2 WT-MEK5: raises or lowers MEK5 binding to wildtype human MEKK2 PB1 domain | Q9Y2U5 | 290,000 tested, 1.1% active | binding response (% of control), % at 10 µM | bead flow cytometry, Alexa488-MEK5 binding to MEKK2 WT; actives lie on both sides; in the data active = binding response below about 67% or above about 130%
A number is an active result; [ ] = another dose, or the depositor's remark.

Results for CCCn1nnc(NC(=O)c2cccc(Cl)c2)n1 ?
MEKK2mut PB1 HTS: inactive; Arr AP2 block: inactive; MEKK3 PB1 HTS: inactive; MEKK2 WT-MEK5: inactive

What do the screens show for `CC(=O)Nc1cccc(-c2cnc(N)c(C(=O)c3cccnc3)n2)c1`?
Arr AP2 block: inactive

How did CCC(NC(=O)NCc1ccc2c(c1)OCO2)(C(F)(F)F)C(F)(F)F do in these assays?
MEKK2mut PB1 HTS: inactive; Arr AP2 block: inactive; MEKK3 PB1 HTS: inactive; MEKK2 WT-MEK5: inactive

How did COC(=O)c1[nH]c2ccc(C)cc2c1NC(=O)CN1CCCc2ccccc21 do in these assays?
MEKK2mut PB1 HTS: inactive; Arr AP2 block: inactive; MEKK3 PB1 HTS: inactive; MEKK2 WT-MEK5: -9.0

What do the screens show for `COc1cccc(CSc2nc3ccncc3[nH]2)c1`?
MEKK2mut PB1 HTS: inactive; Arr AP2 block: inactive; MEKK3 PB1 HTS: inactive; MEKK2 WT-MEK5: inactive

What do the screens show for `COc1ccc2noc3c2c1C(=O)c1ccccc1-3`?
Arr AP2 block: inactive

How did C[n+]1c2n(c3ccccc31)N=C(c1ccccc1)CS2 do in these assays?
MEKK2mut PB1 HTS: inactive; Arr AP2 block: inactive; MEKK3 PB1 HTS: inactive; MEKK2 WT-MEK5: inactive

Results for CCCN1CCc2c(sc(NC(=O)c3ccc(S(=O)(=O)N4CCN(C(=O)OCC)CC4)cc3)c2C(N)=O)C1 ?
MEKK2mut PB1 HTS: inactive; Arr AP2 block: inactive; MEKK3 PB1 HTS: inactive; MEKK2 WT-MEK5: 4.0

What do the screens show for `Cc1cc(NC(=O)COC(=O)[C@@H]2CCCN2C(=O)c2cccs2)no1`?
Arr AP2 block: inactive

How did CCN(CC)CCN(C(=O)/C=C/c1cccs1)c1nc2ccc(Cl)cc2s1 do in these assays?
MEKK2mut PB1 HTS: inactive; Arr AP2 block: inactive; MEKK3 PB1 HTS: inactive; MEKK2 WT-MEK5: 156.0

What do the screens show for `CC(=O)OCC(=O)[C@@]12OC3(CCCC3)O[C@@H]1C[C@H]1[C@@H]3CCC4=CC(=O)C=C[C@]4(C)[C@@]3(F)[C@@H](O)C[C@@]12C`?
MEKK2mut PB1 HTS: inactive; Arr AP2 block: inactive; MEKK3 PB1 HTS: inactive; MEKK2 WT-MEK5: -3.0

What do the screens show for `COc1ccc(CCN(C)CC(O)COC(c2ccc(F)cc2)c2ccc(F)cc2)cc1OC` (stereo not given)?
MEKK2mut PB1 HTS: inactive; Arr AP2 block: inactive; MEKK3 PB1 HTS: inactive; MEKK2 WT-MEK5: 145.0

How did CC(C)C1CC(CCN)(Cc2ccccc2)CCO1 (stereo not given) do in these assays?
MEKK2mut PB1 HTS: inactive; Arr AP2 block: inactive; MEKK3 PB1 HTS: inactive; MEKK2 WT-MEK5: inactive

Results for CCc1nnc(NC(=O)c2sc3nc4c(cc3c2N)CCCCC4)s1 ?
MEKK2mut PB1 HTS: inactive; Arr AP2 block: inactive; MEKK3 PB1 HTS: 139.0; MEKK2 WT-MEK5: inactive

Results for C#CCOCCOCCOCCNc1nc(N2CCN(C(=O)[C@H](Cc3cc4ccccc4[nH]3)n3cc([C@@H](N)Cc4ccc(O)cc4)nn3)CC2)nc(N2CCN(C(=O)[C@H](Cc3cc4ccccc4[nH]3)n3cc([C@@H](N)CC(C)C)nn3)CC2)n1 ?
MEKK2mut PB1 HTS: 54.0; Arr AP2 block: inactive; MEKK3 PB1 HTS: inactive; MEKK2 WT-MEK5: 201.0

What do the screens show for `Cn1cc(CN2CCC(n3nccc3NC(=O)c3ccccc3Cl)CC2)c2ccccc21`?
MEKK2mut PB1 HTS: inactive; Arr AP2 block: inactive; MEKK3 PB1 HTS: inactive; MEKK2 WT-MEK5: 155.0

How did CCOC(=O)c1c(-c2ccccc2)oc2ccc(OCC(O)CN(C)C)cc12 (stereo not given) do in these assays?
MEKK2mut PB1 HTS: 25.0; Arr AP2 block: inactive; MEKK3 PB1 HTS: inactive; MEKK2 WT-MEK5: 162.0

Results for COCCCn1c(O)c(/C=C2\N=C(C#N)C(=Nc3ccc(C)cc3)O2)sc1=S ?
MEKK2mut PB1 HTS: inactive; Arr AP2 block: inactive; MEKK3 PB1 HTS: inactive; MEKK2 WT-MEK5: 33.0[inhibitor]

How did O=C(Nc1ccnn1C1CCN(Cc2c[nH]c3ccccc23)CC1)c1ccccc1 do in these assays?
MEKK2mut PB1 HTS: inactive; Arr AP2 block: inactive; MEKK3 PB1 HTS: inactive; MEKK2 WT-MEK5: 135.0

What do the screens show for `CCOCCn1c(CN2CCN(C)CC2)nc2c1c(=O)n(C)c(=O)n2C`?
MEKK2mut PB1 HTS: inactive; Arr AP2 block: inactive; MEKK3 PB1 HTS: 46.0[inhibitor]; MEKK2 WT-MEK5: 42.0[inhibitor]

What do the screens show for `CC1CC(C)CN(CCOCCSc2ccccc2)C1` (stereo not given)?
MEKK2mut PB1 HTS: inactive; Arr AP2 block: inactive; MEKK3 PB1 HTS: inactive; MEKK2 WT-MEK5: inactive

How did Cc1ccc(NC(=O)CSc2nc(C)c(Cc3ccccc3)c(=O)[nH]2)cc1C do in these assays?
MEKK2mut PB1 HTS: inactive; Arr AP2 block: inactive; MEKK3 PB1 HTS: inactive; MEKK2 WT-MEK5: 26.0

Results for Cc1nn(CC(=O)NCCCN2CCC(Cc3ccccc3)CC2)c(=O)c2cc(-c3ccccc3)nn12 ?
MEKK2mut PB1 HTS: 48.0; Arr AP2 block: inactive; MEKK3 PB1 HTS: inactive; MEKK2 WT-MEK5: 161.0

Results for O=C(Nc1ccc(OC(F)F)c(Cl)c1)C(c1ccccc1)c1ccccc1 ?
MEKK2mut PB1 HTS: inactive; Arr AP2 block: inactive; MEKK3 PB1 HTS: 147.0; MEKK2 WT-MEK5: inactive

Results for O=C(NCc1ccco1)c1cc2cc(Br)ccc2o1 ?
MEKK2mut PB1 HTS: inactive; Arr AP2 block: inactive; MEKK3 PB1 HTS: inactive; MEKK2 WT-MEK5: inactive

Results for CC(=O)Nc1ccccc1OCC(=O)NCC(F)(F)F ?
MEKK2mut PB1 HTS: inactive; Arr AP2 block: inactive; MEKK3 PB1 HTS: inactive; MEKK2 WT-MEK5: inactive

Results for CCc1ccc(-c2cc3c(=O)n(CC(=O)NCCCN4CCC(Cc5ccccc5)CC4)nc(C)n3n2)cc1 ?
MEKK2mut PB1 HTS: 29.0; Arr AP2 block: inactive; MEKK3 PB1 HTS: inactive; MEKK2 WT-MEK5: 203.0

How did CCc1ccc(C(=O)c2cnc3ccc(OC)cc3c2N2CCN(CC)CC2)cc1 do in these assays?
MEKK2mut PB1 HTS: inactive; Arr AP2 block: inactive; MEKK3 PB1 HTS: inactive; MEKK2 WT-MEK5: inactive

Results for CCCCCCCCn1ccc(=N)cc1 ?
MEKK2mut PB1 HTS: inactive; Arr AP2 block: inactive; MEKK3 PB1 HTS: inactive; MEKK2 WT-MEK5: inactive

Results for COc1ccc2c(C(=O)CN3CCN(c4ccccc4)CC3)c[nH]c2c1 ?
MEKK2mut PB1 HTS: 67.0; Arr AP2 block: inactive; MEKK3 PB1 HTS: inactive; MEKK2 WT-MEK5: 33.0

Results for CCc1[nH]nc2c1C(Cc1ccccc1)C(C#N)=C(N)O2 (stereo not given) ?
MEKK2mut PB1 HTS: inactive; Arr AP2 block: inactive; MEKK3 PB1 HTS: inactive; MEKK2 WT-MEK5: inactive

How did Cc1nn(CC(=O)NCCCN2CCN(Cc3ccccc3)CC2)c(=O)c2cc(-c3ccccc3)nn12 do in these assays?
MEKK2mut PB1 HTS: inactive; Arr AP2 block: inactive; MEKK3 PB1 HTS: inactive; MEKK2 WT-MEK5: inactive

Results for CCN(CC)Cc1cc2[nH]c3c4ccc(Cl)cc4ncc3c2cc1OC ?
MEKK2mut PB1 HTS: 38.0; Arr AP2 block: inactive; MEKK3 PB1 HTS: inactive; MEKK2 WT-MEK5: 163.0

Results for O=C1OCC2=C1C(c1ccccc1)CC(=O)N2c1ccccc1 (stereo not given) ?
MEKK2mut PB1 HTS: inactive; Arr AP2 block: inactive; MEKK3 PB1 HTS: inactive; MEKK2 WT-MEK5: inactive

Results for CC(=O)c1ccc(Oc2ccc(C(C)=O)cc2)cc1 ?
MEKK2mut PB1 HTS: inactive; Arr AP2 block: inactive; MEKK3 PB1 HTS: inactive; MEKK2 WT-MEK5: inactive
